In the library only some 2.9% were active in any assay of this set; here they are far more common.
SUMO Mot1 rescue: SUMOylation pathway inhibition by Mot1-301 growth rescue; S. cerevisiae Mot1-301 growth rescue, ATP luminescence, 38.5C; percent above DMSO median, 100 means doubled; growth rescue, % at 18.8 µM; 320,000 compounds, 1% hits;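 active = every valid replicate shows activation above 250% relative to neutral control wells; inactive = the rest, any valid replicate at or below 250%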;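 note: OY570 slx delta 5 strain wells were the positive control but not used for scaling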
SUMO HTRF inh: blocks human SUMOylation mediated by UBC9; HTRF SUMOylation assay, SAE1/SAE2 + UBC9, in vitro; AID 2006; 290,000 compounds, 0.36% hits; inhibition, % at 35 µM; P63279; in the data active = inhibition above about 50%, passing the limit was not always enough
Target sequence (P63279 whole entry, looked up): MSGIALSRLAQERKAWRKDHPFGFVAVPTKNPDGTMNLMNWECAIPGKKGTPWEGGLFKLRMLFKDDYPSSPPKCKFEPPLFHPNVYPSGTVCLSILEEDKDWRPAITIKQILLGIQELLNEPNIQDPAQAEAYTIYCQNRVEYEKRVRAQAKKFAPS
IMP-1 inhibitor: blocks Pseudomonas aeruginosa IMP-1 metallo-beta-lactamase | purified IMP-1, nitrocefin hydrolysis, epi-absorbance fluorescence | inhibition, % at 5.6 µM | 290,000 compounds, 0.45% hits | AID 1556;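 active = inhibition above the mean plus 3 SD of all compounds in the same screening run, cut at about 4.5% in these data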;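 note: 0% = IMP-1 with DMSO and 100% = DMSO wells lacking enzyme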
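System: purified IMP-1; amount: IMP-1 0.2 nM before substrate addition; compound: single dose, 5.6 µM; times: 25 °C, 15 min preincubation, 25 min reaction; signal: Epi-absorbance via hydrolysed-nitrocefin quenching of white-plate fluorescence, 480/530 nm, EDTA stop; benchmarks: DMSO with and without IMP-1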
NALP1 yeast inh: NALP1 inhibition; S. cerevisiae NALP1/ASC/caspase-1 growth, X-gal OD620, 72 h; inhibition, % at 10 µM; 280,000 compounds, 0.61% hits; AID 2071; in the data active = inhibition mostly above about 24%, no sharp cut-off; inactive = mostly below about 32%
FID counter: counter-screen for HCV NS3 helicase inhibitors: DNA intercalator displacement; DNA fluorescent intercalator displacement, fluorescence; 290,000 compounds, 0.17% hits; inhibition, % at 7.9 µM; in the data active = inhibition above about 37%;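 note: 0% = vehicle and 100% = reference compound; higher means more ethidium bromide displaced from hairpin DNA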
VIM-2 inh: inhibitors of Pseudomonas aeruginosa VIM-2 metallo-beta-lactamase | purified VIM-2, nitrocefin hydrolysis, epi-absorbance fluorescence | inhibition, % at 5.6 µM | 290,000 compounds, 0.89% hits | AID 1527;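 active = inhibition above the mean of all tested compounds plus 3 SD, cutoff set per screening run, cut at about 7.5% in these data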;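 note: red hydrolysis product quenches plate fluorescence so inhibitors raise well fluorescence; 0% = enzyme with DMSO and 100% = DMSO without enzyme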
Yeast Mot1 SUMO: inhibits SUMO pathway, affecting Mot1-301 yeast growth | shares compounds with SUMO Mot1 rescue | S. cerevisiae Mot1-301 galactose growth, ATP luminescence, 24 h; -100 = growth of slx-deleted rescue strain | growth activity, percent, % at 42 µM | 2,300 tested, under 10 active | AID 493004;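 active = Signal drops as the depositor expects, and the fitted half-maximal dose is no more than ten times the top valid tested dose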;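 note: more negative values mean stronger growth rescue toward the control strain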
* hit, by the source's call; · = no result given; + = active, no number.

SMILES	SUMO Mot1 rescue	SUMO HTRF inh	IMP-1 inhibitor	NALP1 yeast inh	FID counter	VIM-2 inh	Yeast Mot1 SUMO
Cc1cc(N2CC(C)OC(C)C2)nc(C(C)C)n1 (centres undefined)	8	12	-3	-7	-3	-1	·
CCOc1ccc(N(CC(=O)NC2CCC(C)CC2)S(=O)(=O)c2c(C)noc2C)cc1 (centres undefined)	461*	-4	-3	8	-47	-2	0
COc1cccc(N2CCN(C(=O)CCC(=O)c3ccc(Cl)s3)CC2)c1	36	·	·	·	·	·	·
CCCn1nc(C(=O)NNC(=O)c2cc(S(=O)(=O)NC)ccc2Br)c2ccccc2c1=O	549*	·	·	·	·	·	-1
Cc1ccc(N(CC(=O)NCCc2ccc(Cl)cc2)S(=O)(=O)c2c(C)noc2C)cc1	510*	6	-1	19	-32	-1	0
COc1ccc(-c2c(C#N)c(N)nc3c2c(=O)n(C)c(=O)n3C)cc1	-18	8	-1	-9	-10	0	·
COc1ccc(C)cc1NC(=O)Cn1c(=O)oc2ccccc21	486*	14	-3	14	-6	-3	-1
CC(C)(C)C(=O)C(Cl)C(=O)Nc1ccccc1 (centres undefined)	604*	26	-1	·	1	0	-4
CCN(Cc1ccccc1)C(c1ccncc1)c1nnnn1C(C)(C)C (centres undefined)	123	-7	-3	6	-23	-3	·
C=CCN(C(=O)c1csnn1)C(C(=O)NC1CCCCC1)c1ccc(F)cc1 (centres undefined)	-9	10	-4	-2	-34	-2	·
Cc1cc(=O)n2[nH]c(-c3ccc(F)cc3)nc2n1	551*	13	-1	2	-1	0	0
Cc1ccccc1OCC(=O)NNC(=O)CN1C(=O)c2ccccc2C1=O	-5	-6	-3	18	-4	-3	·
O=C(Nc1ccc(OC(F)F)cc1)c1cc[n+]([O-])cc1	12	4	-2	21	-3	-1	·
O=C(N=C1SC2CS(=O)(=O)CC2N1c1ccc(F)cc1F)C1CC1 (centres undefined)	9	·	1	10	-3	-6	·
COc1ccc(OCC(O)Cn2c(N)nc3c2c(=O)[nH]c(=O)n3C)cc1 (centres undefined)	9	4	-3	·	-2	-4	·
CC(=O)Oc1cccc(N2C(=O)c3ccc(C(=O)Nc4c[nH]c(=O)[nH]c4=O)cc3C2=O)c1	554*	3	-3	28	-1	-3	0
CCCNC(=O)c1ccc(-c2nn(C)c(=O)c3ccccc23)cc1	-2	8	-2	-4	-13	3	·
CC(=O)c1ccc(NC(=O)CSc2nnc(-c3ccco3)o2)cc1	426*	4	-1	-4	-18	0	0
CC(C)(C)NC(=O)Cn1nnc(-c2ccc(OCc3c(F)cccc3Cl)cc2)n1	31	-20	-2	1	-24	-3	·
[O-][n+]1c2cc(C(F)(F)F)ccc2c2n1CCN=C2c1ccc(Cl)cc1	-22	·	·	·	·	·	·
CCOc1ccc(N2C(=O)C(Cl)=C(Nc3ccccc3O)C2=O)cc1	11	-5	-3	20	-7	3	·
CCOC(=O)Cn1c(=O)n(Cc2ccco2)c(=O)c2ccc(C(=O)NCCc3ccccc3)cc21	370*	9	-5	19	-32	-4	0
CC(=O)Nc1ccc(NC(=O)CSc2nc3nc(-c4cccs4)cc(C(F)(F)F)c3c(=O)[nH]2)cc1	6	32	-3	·	-1	-2	·
COc1ccc(NC(=O)CCCc2ccccc2)cc1OC	382*	2	-2	18	-8	-1	0
COc1ccc(OC)c(N(CC(=O)N2CCCC2)S(=O)(=O)c2ccccc2)c1	469*	6	0	10	-18	2	1
COc1ccc(OC)c(CCNC(=O)C(C)n2nc(C)c3c(C)n(-c4ccc(C)cc4)nc3c2=O)c1 (centres undefined)	-9	·	-2	-7	-48	-1	·
COc1ccc(C2C3=C(CC(C)(C)CC3=O)Nc3n[nH]c(C)c32)cc1 (centres undefined)	365*	12	-1	8	-8	2	0

Compound activity deposited in PubChem BioAssay by several laboratories.
